Results taken from ChEMBL document CHEMBL4330096, “Discovery of potent and selective 5-azaindazole inhibitors of leucine-rich repeat kinase 2 (LRRK2) - Part 1” (Bioorg Med Chem Lett, 2019).

How the values were obtained:
[1] = Stability in human liver microsomes assessed as compound turnover rate measured after 40 mins; format: ADME, Microsome; conditions: read-out: Drug metabolism
Outline: (§1)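 In vitro incubation of compound with liver microsomes: human (HLM) for 40 min, mouse (MLM) for 30 min. Reported as % turnover of parent compound.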

[2] = Stability in mouse liver microsomes assessed as compound turnover rate measured after 30 mins; format: ADME, Microsome; conditions: read-out: Drug metabolism; outline: as §1
[3] = biological target: T1, Serine/threonine-protein kinase BRSK2 (Homo sapiens) (UniProt Q8IWQ3); experiment: Inhibition of BRSK2 (unknown origin) at 10 uM relative to control
T1 sequence (whole entry): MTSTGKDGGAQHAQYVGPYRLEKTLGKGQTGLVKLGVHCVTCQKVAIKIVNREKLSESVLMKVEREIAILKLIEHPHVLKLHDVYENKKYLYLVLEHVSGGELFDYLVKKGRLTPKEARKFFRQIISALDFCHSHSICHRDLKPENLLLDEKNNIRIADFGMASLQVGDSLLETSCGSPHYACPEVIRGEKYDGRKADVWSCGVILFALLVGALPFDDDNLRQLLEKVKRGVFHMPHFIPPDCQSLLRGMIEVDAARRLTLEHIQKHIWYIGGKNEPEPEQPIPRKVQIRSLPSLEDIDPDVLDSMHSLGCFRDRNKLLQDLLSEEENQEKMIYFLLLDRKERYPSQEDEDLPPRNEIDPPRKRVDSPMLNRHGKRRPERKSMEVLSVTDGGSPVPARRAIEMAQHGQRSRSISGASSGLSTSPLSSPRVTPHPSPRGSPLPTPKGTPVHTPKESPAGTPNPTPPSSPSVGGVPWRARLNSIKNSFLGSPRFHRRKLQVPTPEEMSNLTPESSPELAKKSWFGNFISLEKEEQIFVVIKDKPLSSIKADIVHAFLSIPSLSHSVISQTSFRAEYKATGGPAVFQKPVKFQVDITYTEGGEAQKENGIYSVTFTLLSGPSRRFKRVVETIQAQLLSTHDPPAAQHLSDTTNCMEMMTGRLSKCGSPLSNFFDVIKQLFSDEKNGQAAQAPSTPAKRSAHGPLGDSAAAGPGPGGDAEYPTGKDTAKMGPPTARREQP
Outline: (§2)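 Single-point screen of each compound against a panel of 59 protein kinases, at 1 or 10 μM. The panel data are also summarised as a rescaled geometric mean selectivity score.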

[4] = biological target: Casein kinase 2 (Homo sapiens) (UniProt P67870+P68400+P19784+Q8NEV1); experiment: Inhibition of CK2 (unknown origin) at 10 uM relative to control; format: protein assay; outline: as §2
[5] = biological target: Mitogen-activated protein kinase 1 (Homo sapiens) (UniProt P28482); experiment: Inhibition of ERK2 (unknown origin) at 10 uM relative to control; outline: as §2
[6] = biological target: Glycogen synthase kinase-3 beta (Homo sapiens) (UniProt P49841); experiment: Inhibition of GSK3b (unknown origin) at 10 uM relative to control; outline: as §2
[7] = biological target: Dual specificity mitogen-activated protein kinase kinase 1 (Homo sapiens) (UniProt Q02750); experiment: Inhibition of MKK1 (unknown origin) at 10 uM relative to control
Outline: (§3)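 Single-concentration screen of each compound against a 59-protein-kinase panel, run at 10 µM or 1 µM. Activity relative to control is shown as a heat map across the panel.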

[8] = biological target: MAP kinase-interacting serine/threonine-protein kinase 2 (Homo sapiens) (UniProt Q9HBH9); experiment: Inhibition of MNK2 (unknown origin) at 10 uM relative to control; outline: as §3
[9] = species: Homo sapiens; experiment: Inhibition of PKA (unknown origin) at 10 uM relative to control; outline: as §3
[10] = biological target: Protein kinase C alpha type (Homo sapiens) (UniProt P17252); experiment: Inhibition of PKCa (unknown origin) at 10 uM relative to control; outline: as §3
[11] = biological target: T2, Serine/threonine-protein kinase D1 (Homo sapiens) (UniProt Q15139); experiment: Inhibition of PKD1 (unknown origin) at 10 uM relative to control; outline: as §3
T2 sequence (whole entry): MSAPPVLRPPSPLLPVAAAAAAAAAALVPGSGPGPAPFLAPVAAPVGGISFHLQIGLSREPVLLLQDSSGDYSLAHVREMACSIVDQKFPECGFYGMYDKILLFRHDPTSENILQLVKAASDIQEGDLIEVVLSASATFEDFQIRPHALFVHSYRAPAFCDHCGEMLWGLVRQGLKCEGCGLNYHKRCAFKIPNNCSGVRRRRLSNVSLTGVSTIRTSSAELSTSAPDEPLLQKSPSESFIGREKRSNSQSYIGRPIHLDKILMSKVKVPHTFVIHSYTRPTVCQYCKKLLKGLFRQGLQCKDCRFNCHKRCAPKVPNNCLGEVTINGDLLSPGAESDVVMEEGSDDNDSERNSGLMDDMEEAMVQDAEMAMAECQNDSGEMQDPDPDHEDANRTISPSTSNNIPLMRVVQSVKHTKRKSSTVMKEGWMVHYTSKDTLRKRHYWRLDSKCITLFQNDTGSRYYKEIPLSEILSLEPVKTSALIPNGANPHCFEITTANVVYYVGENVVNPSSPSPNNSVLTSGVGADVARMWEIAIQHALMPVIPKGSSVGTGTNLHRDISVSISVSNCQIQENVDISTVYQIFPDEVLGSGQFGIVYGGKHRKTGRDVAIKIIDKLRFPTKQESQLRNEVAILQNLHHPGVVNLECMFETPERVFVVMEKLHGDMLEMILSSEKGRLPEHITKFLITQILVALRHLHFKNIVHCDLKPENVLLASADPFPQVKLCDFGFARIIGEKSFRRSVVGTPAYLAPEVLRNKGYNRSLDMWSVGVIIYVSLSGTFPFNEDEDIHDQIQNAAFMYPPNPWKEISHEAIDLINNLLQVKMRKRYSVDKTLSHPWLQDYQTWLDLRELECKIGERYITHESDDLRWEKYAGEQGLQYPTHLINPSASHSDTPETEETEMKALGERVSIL

[12] = biological target: Ribosomal protein S6 kinase beta-1 (Homo sapiens) (UniProt P23443); experiment: Inhibition of S6K1 (unknown origin) at 10 uM relative to control
Outline: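 Single-concentration screen across a panel of 59 protein kinases, with each compound tested at one fixed concentration. The read-out is residual kinase activity relative to control. Panel results are also condensed into a rescaled geometric mean (RGM) selectivity score.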

Sequence of Dual specificity mitogen-activated protein kinase kinase 1 (Homo sapiens) (Q02750 whole entry): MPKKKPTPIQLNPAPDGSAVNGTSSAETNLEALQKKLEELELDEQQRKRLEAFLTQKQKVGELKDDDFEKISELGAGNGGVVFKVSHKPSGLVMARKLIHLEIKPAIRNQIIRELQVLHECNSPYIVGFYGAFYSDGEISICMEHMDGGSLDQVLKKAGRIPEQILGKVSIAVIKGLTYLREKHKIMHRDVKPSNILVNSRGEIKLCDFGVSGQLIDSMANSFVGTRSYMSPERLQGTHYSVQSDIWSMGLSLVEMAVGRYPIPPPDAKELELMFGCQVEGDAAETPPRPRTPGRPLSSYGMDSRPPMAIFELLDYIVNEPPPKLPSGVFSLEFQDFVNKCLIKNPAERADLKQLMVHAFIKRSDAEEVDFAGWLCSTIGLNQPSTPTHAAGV
Sequence of MAP kinase-interacting serine/threonine-protein kinase 2 (Homo sapiens) (Q9HBH9 whole entry, looked up): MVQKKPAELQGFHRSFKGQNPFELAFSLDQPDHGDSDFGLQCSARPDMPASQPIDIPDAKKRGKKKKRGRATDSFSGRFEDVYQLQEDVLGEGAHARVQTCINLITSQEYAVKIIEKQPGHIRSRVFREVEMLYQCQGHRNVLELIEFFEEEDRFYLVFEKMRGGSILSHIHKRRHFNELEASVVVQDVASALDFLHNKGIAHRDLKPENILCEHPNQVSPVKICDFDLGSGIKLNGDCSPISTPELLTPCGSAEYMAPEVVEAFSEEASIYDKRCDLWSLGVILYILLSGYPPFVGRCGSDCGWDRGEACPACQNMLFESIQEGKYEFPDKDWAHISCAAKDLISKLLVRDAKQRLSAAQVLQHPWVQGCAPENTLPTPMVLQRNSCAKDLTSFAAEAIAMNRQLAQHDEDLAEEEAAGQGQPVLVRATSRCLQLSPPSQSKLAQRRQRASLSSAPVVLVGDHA
Sequence of Mitogen-activated protein kinase 1 (Homo sapiens) (P28482 whole entry): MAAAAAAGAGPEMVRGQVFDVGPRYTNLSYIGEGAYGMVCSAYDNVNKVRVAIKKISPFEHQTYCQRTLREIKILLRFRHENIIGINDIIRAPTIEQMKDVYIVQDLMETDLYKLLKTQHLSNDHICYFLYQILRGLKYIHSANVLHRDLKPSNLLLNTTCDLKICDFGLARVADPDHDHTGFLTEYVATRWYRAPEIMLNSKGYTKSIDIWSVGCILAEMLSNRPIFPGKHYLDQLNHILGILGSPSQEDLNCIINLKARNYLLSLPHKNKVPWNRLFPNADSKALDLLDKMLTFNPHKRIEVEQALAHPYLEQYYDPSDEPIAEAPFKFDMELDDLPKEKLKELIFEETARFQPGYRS
Sequence of Glycogen synthase kinase-3 beta (Homo sapiens) (P49841 whole entry, looked up): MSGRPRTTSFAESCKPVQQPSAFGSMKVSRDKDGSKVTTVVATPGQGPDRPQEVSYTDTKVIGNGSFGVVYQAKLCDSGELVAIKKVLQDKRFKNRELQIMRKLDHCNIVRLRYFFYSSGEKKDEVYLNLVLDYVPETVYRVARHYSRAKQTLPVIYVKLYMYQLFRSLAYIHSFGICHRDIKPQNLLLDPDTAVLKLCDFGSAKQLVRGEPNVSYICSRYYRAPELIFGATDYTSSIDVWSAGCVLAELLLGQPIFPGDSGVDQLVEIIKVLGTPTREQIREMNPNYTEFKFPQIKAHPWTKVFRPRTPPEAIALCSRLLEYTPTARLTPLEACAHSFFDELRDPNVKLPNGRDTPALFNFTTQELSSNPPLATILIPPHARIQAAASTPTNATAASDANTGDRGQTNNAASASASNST
Sequence of Ribosomal protein S6 kinase beta-1 (Homo sapiens) (P23443 whole entry, looked up): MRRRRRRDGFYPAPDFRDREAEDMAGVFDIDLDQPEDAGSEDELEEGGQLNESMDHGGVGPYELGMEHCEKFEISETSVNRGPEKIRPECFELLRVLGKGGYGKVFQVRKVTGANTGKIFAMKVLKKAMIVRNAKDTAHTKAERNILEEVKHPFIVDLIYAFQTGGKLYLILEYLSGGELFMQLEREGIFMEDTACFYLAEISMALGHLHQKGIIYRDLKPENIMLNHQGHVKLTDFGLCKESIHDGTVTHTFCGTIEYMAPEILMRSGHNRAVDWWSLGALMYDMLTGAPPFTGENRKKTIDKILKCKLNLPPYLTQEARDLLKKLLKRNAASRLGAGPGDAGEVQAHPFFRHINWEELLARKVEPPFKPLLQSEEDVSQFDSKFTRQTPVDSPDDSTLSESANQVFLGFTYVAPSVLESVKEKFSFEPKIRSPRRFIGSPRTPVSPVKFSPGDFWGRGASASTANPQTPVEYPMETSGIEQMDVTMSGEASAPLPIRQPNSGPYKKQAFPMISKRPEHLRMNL

Row | Compound | metabolised at 40 min [1] | metabolised at 0.5 h [2] | inhibition [3] | inhibition [4] | inhibition [5] | inhibition [6] | inhibition [7] | inhibition [8] | inhibition [9] | inhibition [10] | inhibition [11] | inhibition [12]
1 | Cc1n[nH]c2ccnc(NC3CCCCC3)c12 | 7% | 13% | 46% | 45% | 29% | 23% | 57% | 8% | 49% | 25% | 34% | 28%
2 | Cc1n[nH]c2ccnc(Nc3ccc4ncsc4c3)c12 | – | – | 35% | – | 24% | – | – | – | – | – | – | 19%
3 | Cc1n[nH]c2ccnc(OC3CCCCC3)c12 | 25% | 37% | 67% | 41% | 66% | 73% | 96% | 37% | 93% | 61% | 70% | 78%
4 | CC(C)n1cc(-c2n[nH]c3ccnc(OC4CCOCC4)c23)cn1 | 21% | 20% | – | – | – | – | – | – | – | – | – | –
5 | c1cc(-c2n[nH]c3ccnc(OC4CCOCC4)c23)cc(N2CCOCC2)n1 | 43% | 19% | – | – | – | – | – | – | – | – | – | –
6 | Cc1n[nH]c2ccnc(Nc3ccccc3F)c12 | – | – | 68% | 54% | 77% | 53% | 57% | 24% | 9% | 26% | 60% | 36%
